# According to ChEMBL document CHEMBL4251599, “Synthesis and biological evaluation of coumarin derivatives containing imidazole skeleton as potential antibacterial agents” (Eur J Med Chem, 2018):
# Experiments:
# Flavobacterium columnare [1] = experiment: Antibacterial activity against Flavobacterium columnare FC-G1 after 24 hrs by two fold serial dilution method; assay type: functional; details: FC-G1, 24 h
# Procedure, shortened: (§1)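 Broth two-fold serial dilution per CLSI, in nutrient broth. Inoculum from 24 h cultures at 28 ± 1 °C, adjusted in saline to 1×10^7-2×10^7 cfu/mL, then diluted to 1×10^5-2×10^5 cfu/mL. Test range 256 down to 0.50 µM and lower. Tubes held 24 h at 28 ± 1 °C. MIC read visually. Enrofloxacin and norfloxacin served as standards.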
# Escherichia coli [2] = experiment: Antibacterial activity against Escherichia coli ATCC 35150 after 24 hrs by two fold serial dilution method; assay type: functional; details: ATCC 35150, 24 h; procedure, shortened: as §1
# Streptococcus agalactiae [3] = experiment: Antibacterial activity against Streptococcus agalactiae WB1445 after 24 hrs by two fold serial dilution method; assay type: functional; details: WB1445, 24 h; procedure, shortened: as §1
# Staphylococcus aureus [4] = experiment: Antibacterial activity against Staphylococcus aureus ATCC 29213 after 24 hrs by two fold serial dilution method; assay type: functional; details: ATCC 29213, 24 h; procedure, shortened: as §1
# Flavobacterium columnare [5] = experiment: Bactericidal activity against Flavobacterium columnare FC-G1 incubated for 24 hrs followed by re-plating on nutrient agar and measured after overnight incubation by two fold serial dilution method; assay type: functional; details: FC-G1, 24 h
# Procedure, shortened: (§2)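 After the MIC read, 100 µl from every tube without visible growth was spread on nutrient agar lacking compound. Plates were incubated overnight at 28 ± 1 °C. MBC was taken as the lowest concentration killing >99.9% of the initial population, seen as no growth on agar.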
# Escherichia coli [6] = experiment: Bactericidal activity against Escherichia coli ATCC 35150 incubated for 24 hrs followed by re-plating on nutrient agar and measured after overnight incubation by two fold serial dilution method; assay type: functional; details: ATCC 35150, 24 h; procedure, shortened: as §2
# Streptococcus agalactiae [7] = experiment: Bactericidal activity against Streptococcus agalactiae WB1445 incubated for 24 hrs followed by re-plating on nutrient agar and measured after overnight incubation by two fold serial dilution method; assay type: functional; details: WB1445, 24 h; procedure, shortened: as §2
# Staphylococcus aureus [8] = experiment: Bactericidal activity against Staphylococcus aureus ATCC 29213 incubated for 24 hrs followed by re-plating on nutrient agar and measured after overnight incubation by two fold serial dilution method; assay type: functional; details: ATCC 29213, 24 h; procedure, shortened: as §2
# [9] = Inhibition of Escherichia coli ATCC 35150 FabI in presence of t-O-NAC and NADH up to 1 min by spectrophotometric analysis
# Procedure, shortened: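 Recombinant His-tagged FabI, expressed in E. coli BL21(DE3) and purified on Ni-NTA, was used at 20 µL of 100 µg/mL stock in 0.1 M PBS-DTT. Compounds were tested at 128-1 µM with 10 µL of 4 mM t-O-NAC, and 20 µL of 2 mM NADH started the reaction. NADH oxidation was followed at 340 nm for 1 min. IC50 came from dose-response plots.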
# [10] = target: T1, Enoyl-(Acyl-carrier-protein) reductase II (Streptococcus agalactiae serotype V (strain ATCC BAA-611 / 2603 V/R), UniProt Q8E1K8); experiment: Inhibition of Streptococcus agalactiae WB1445 FabK in presence of t-O-NAC and NADH up to 1 min by spectrophotometric analysis
# T1 sequence (Q8E1K8 whole entry): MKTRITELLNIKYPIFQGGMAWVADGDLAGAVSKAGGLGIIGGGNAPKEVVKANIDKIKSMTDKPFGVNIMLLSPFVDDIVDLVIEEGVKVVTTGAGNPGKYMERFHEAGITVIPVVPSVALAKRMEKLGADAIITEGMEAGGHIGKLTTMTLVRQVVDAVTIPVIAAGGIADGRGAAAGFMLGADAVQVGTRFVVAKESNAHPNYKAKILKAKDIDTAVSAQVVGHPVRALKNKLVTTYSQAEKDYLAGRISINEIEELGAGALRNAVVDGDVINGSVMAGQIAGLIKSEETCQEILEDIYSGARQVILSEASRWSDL
# Procedure, shortened: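 Recombinant His-tagged FabK (20 µL of 150 µg/mL stock) was assayed in 100 µL of 0.1 M ADA-DTT, pH 6.5, against compounds at 128-1 µM, with 10 µL of 4 mM t-O-NAC. Addition of 20 µL of 2 mM NADH started the reaction. Absorbance at 340 nm was read for 1 min. IC50 was estimated from dose-response curves.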
Compound,MIC (Flavobacterium columnare [1]),MIC (Escherichia coli [2]),MIC (Streptococcus agalactiae [3]),MIC (Staphylococcus aureus [4]),MBC (Flavobacterium columnare [5]),MBC (Escherichia coli [6]),MBC (Streptococcus agalactiae [7]),MBC (Staphylococcus aureus [8]),IC50 [9],IC50 [10]
Cc1cn(CCCCCCCCCCOc2ccc3ccc(=O)oc3c2)cn1,16 µM,> 256 µM,8 µM,32 µM,16 µM,> 256 µM,16 µM,128 µM,115 µM,4.37 µM
Cc1cn(CCCCCCCCOc2ccc3ccc(=O)oc3c2)cn1,4 µM,> 256 µM,4 µM,8 µM,8 µM,> 256 µM,16 µM,64 µM,117 µM,1.75 µM
O=c1ccc2ccc(OCCCCCCCCCCn3ccnc3)cc2o1,16 µM,> 256 µM,8 µM,64 µM,16 µM,> 256 µM,16 µM,128 µM,> 256 µM,5.03 µM
Cc1nccn1CCCCOc1ccc2ccc(=O)oc2c1,> 256 µM,64 µM,> 256 µM,256 µM,> 256 µM,256 µM,> 256 µM,256 µM,4.46 µM,> 256 µM
Cc1nccn1CCCCCCCCOc1ccc2ccc(=O)oc2c1,2 µM,> 256 µM,4 µM,16 µM,8 µM,> 256 µM,16 µM,128 µM,112 µM,1.13 µM
Cc1nccn1CCCCCCCCCCOc1ccc2ccc(=O)oc2c1,8 µM,> 256 µM,8 µM,64 µM,16 µM,> 256 µM,16 µM,128 µM,108 µM,4.21 µM
O=c1ccc2ccc(OCCCCCCCCn3cncn3)cc2o1,64 µM,–,32 µM,–,128 µM,–,64 µM,–,79.5 µM,7.68 µM
Cc1nccn1CCCCCCOc1ccc2ccc(=O)oc2c1,16 µM,8 µM,128 µM,64 µM,32 µM,64 µM,256 µM,256 µM,1.2 µM,3.44 µM
Cc1nccn1CCOc1ccc2ccc(=O)oc2c1,> 256 µM,64 µM,> 256 µM,> 256 µM,> 256 µM,256 µM,> 256 µM,> 256 µM,–,–
Cc1cc(=O)oc2cc(OCCCCCCCCn3ccnc3)ccc12,4 µM,> 256 µM,8 µM,64 µM,16 µM,> 256 µM,16 µM,256 µM,–,–
CCn1cc(C(=O)O)c(=O)c2cc(F)c(N3CCNCC3)cc21 [NORFLOXACIN],32 µM,1 µM,64 µM,32 µM,128 µM,2 µM,128 µM,64 µM,–,–
O=c1ccc2ccc(OCCCCCCCCn3ccnc3)cc2o1,4 µM,> 256 µM,8 µM,16 µM,8 µM,> 256 µM,16 µM,128 µM,158 µM,2.74 µM
Cc1cc(=O)oc2cc(OCCCCCCCCn3cnc4ccccc43)ccc12,16 µM,> 256 µM,32 µM,32 µM,64 µM,> 256 µM,64 µM,256 µM,–,–
Cc1cn(CCCCCCOc2ccc3ccc(=O)oc3c2)cn1,32 µM,16 µM,128 µM,32 µM,128 µM,64 µM,256 µM,128 µM,1.35 µM,3.59 µM
